# Experiments:
# [1] = target: T1, Tumour suppressor p53/oncoprotein Mdm2 (Homo sapiens, UniProt Q00987); assay: Inhibition of human recombinant His-tagged MDM2 (1 to 118 residues) interaction with FAM-tagged p53-based peptide (unknown origin) incubated for 15 mins by fluorescence polarization assay; type: protein assay
# [2] = Antiproliferative activity against human SJSA1 cells expressing wild type p53 after 72 hrs by CellTitre-Glo assay; settings: SJSA-1, 72 h
# A2780 = assay: Antitumor activity against human A2780 cells xenografted in nude mouse harboring wild type p53 assessed as tumor growth inhibition at 40 mg/kg, ip once weekly for 15 days relative to control; settings: 360 h, read-out: TGI
# Mus musculus = assay: Dose normalized AUC (0 to 24 hrs) in mouse at 1 mg/kg, po administered as single dose; type: ADME, organism-based; settings: in vivo
# Summary of the method: (§1)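 Single oral dose of 1 mg/kg. Vehicle was 20% HPBCD for mouse and 0.4% HPMC for dog and monkey. Plasma AUC over 0–24 h, dose-normalized, reported in μM·h.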
# [3] = Solubility of compound in pH 7.4 phosphate buffer; type: physicochemical
# [4] = Permeability from apical to basolateral side in human Caco2 cells; type: ADME, cell-based; settings: Caco-2, read-out: permeability
# SJSA-1 = assay: Induction of apoptosis in human SJSA1 cells assessed as caspase 3/7 activation; type: functional, cell-based
# Rhesus monkey = assay: Dose normalized AUC (0 to 24 hrs) in monkey at 1 mg/kg, po administered as single dose; type: ADME, organism-based, Macaca mulatta; settings: in vivo; summary of the method: as §1
# Canis familiaris = assay: Dose normalized AUC (0 to 24 hrs) in dog at 1 mg/kg, po administered as single dose; type: ADME, organism-based, Canis lupus familiaris; settings: in vivo; summary of the method: as §1
# [5] = Antiproliferative activity against human HCT116 cells expressing wild type p53 after 72 hrs by CellTitre-Glo assay; type: functional, cell-based; settings: HCT-116, 72 h
# Summary of the method: (§2)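 Cancer cell lines of known p53 coding-region status (checked by direct sequencing) were exposed to the compound for 72 h. Viability was read with CellTiter-Glo, and the IC50 was taken from these readings.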
# SK-UT-1 = assay: Antiproliferative activity against human SK-UT-1 cells harboring mutant p53 after 72 hrs by CellTitre-Glo assay; type: functional, cell-based; settings: SK-UT-1, 72 h; summary of the method: as §2
# [6] = Antiproliferative activity against p53 null human H1299 cells after 72 hrs by CellTitre-Glo assay; type: functional, cell-based; settings: NCI-H1299, 72 h; summary of the method: as §2
# [7] = target: T1, Tumour suppressor p53/oncoprotein Mdm2; assay: Inhibition of MDM2/p53 interaction in human HCT116 cells assessed as activation of p53 transcription by luciferase reporter gene assay; type: cell-based, HCT-116
# Summary of the method: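 p53 transcriptional activation measured in HCT116 cells with a p53 response element–driven luciferase reporter (P53RE-Luc).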
# [8] = Intrinsic clearance in human liver microsomes; type: ADME; settings: read-out: CLH
# [9] = AUC in mouse at 20 mg/kg, po or 2 mg/kg, iv; type: ADME, organism-based; settings: in vivo
# [10] = Oral bioavailability in mouse at 20 mg/kg; type: ADME, organism-based; settings: in vivo
# A549 = assay: Antitumor activity against human A549 cells xenografted in nude mouse assessed as tumor growth inhibition at 20 mg/kg, ip once weekly for 30 days relative to control; type: functional; settings: 720 h, read-out: TGI
# Summary of the method: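 Mice bearing A549 NSCLC xenografts. The test agent was given orally, either daily or intermittently (daily for 3 days, then 4 days off). Paclitaxel was given at 20 mg/kg ip weekly, alone or in combination. Read-out was tumor growth inhibition.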
# T1 sequence (P04637 whole entry, the tested form may be a part): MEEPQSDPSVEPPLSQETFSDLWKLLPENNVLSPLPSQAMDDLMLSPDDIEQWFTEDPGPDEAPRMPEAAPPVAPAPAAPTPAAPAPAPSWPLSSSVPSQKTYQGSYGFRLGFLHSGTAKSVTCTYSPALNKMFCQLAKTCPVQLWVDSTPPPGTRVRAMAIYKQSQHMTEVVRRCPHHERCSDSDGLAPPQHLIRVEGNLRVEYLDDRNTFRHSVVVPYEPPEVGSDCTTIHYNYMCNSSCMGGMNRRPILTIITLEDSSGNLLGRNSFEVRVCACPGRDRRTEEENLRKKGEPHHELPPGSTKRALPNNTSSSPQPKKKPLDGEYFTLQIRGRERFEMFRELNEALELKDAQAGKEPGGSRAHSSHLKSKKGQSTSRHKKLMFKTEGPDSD
# T1 sequence (Q00987 whole entry, the tested form may be a part): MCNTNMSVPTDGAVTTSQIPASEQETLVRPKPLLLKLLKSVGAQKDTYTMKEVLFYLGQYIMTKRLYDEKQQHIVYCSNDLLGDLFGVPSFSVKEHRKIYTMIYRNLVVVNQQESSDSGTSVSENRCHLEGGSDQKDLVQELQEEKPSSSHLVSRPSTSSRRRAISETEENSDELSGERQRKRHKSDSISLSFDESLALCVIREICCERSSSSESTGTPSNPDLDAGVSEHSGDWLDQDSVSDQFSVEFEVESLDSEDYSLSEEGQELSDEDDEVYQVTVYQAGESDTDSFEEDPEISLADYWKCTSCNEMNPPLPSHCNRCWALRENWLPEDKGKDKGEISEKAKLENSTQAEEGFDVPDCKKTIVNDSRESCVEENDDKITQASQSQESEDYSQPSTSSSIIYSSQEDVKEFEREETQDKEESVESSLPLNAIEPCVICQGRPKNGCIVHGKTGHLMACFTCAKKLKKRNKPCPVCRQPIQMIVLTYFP
SMILES,IC50 [1],IC50 [2],further results
CCC[C@H]1N(C(=O)c2cnccc2C(F)(F)F)CCC[C@@]1(Oc1csc(C(F)(F)F)c1)C(=O)N1CCN(c2ccccc2OCC(C)(C)C(=O)O)CC1,4 nM,260 nM,
CC(=O)O[C@@]12CO[C@@H]1C[C@H](O)[C@@]1(C)C(=O)[C@H](O)C3=C(C)[C@@H](OC(=O)[C@H](O)[C@@H](NC(=O)OC(C)(C)C)c4ccccc4)C[C@@](O)([C@@H](OC(=O)c4ccccc4)[C@H]21)C3(C)C [DOCETAXEL ANHYDROUS],,,inhibition in vivo at 40 mg/kg (A2780): 53%
CCC[C@H]1N(C(=O)c2cnccc2C(F)(F)F)CCC[C@@]1(Oc1csc(C(F)(F)F)c1)C(=O)N1CCN(c2ccccc2OC(C)(C)CO)CC1,25 nM,1100 nM,
"CCC[C@@H]1N(C(=O)c2cnccc2C(F)(F)F)CCC[C@]1(Oc1csc(C(F)(F)F)c1)C(=O)N1CCN(c2ccccc2OCC(=O)NC)CC1 (single isomer, unassigned)",4 nM,110 nM,AUC/dose (Mus musculus): 2 µM·h; solubility [3]: 12 µM; Papp A→B [4]: 18.1 ×10⁻⁶ cm/s; IC50 (SJSA-1): 300 nM; AUC/dose (Rhesus monkey): 0.3 µM·h; AUC/dose (Canis familiaris): 0.2 µM·h; IC50 [5]: 470 nM; IC50 (SK-UT-1): > 10000 nM; IC50 [6]: > 17000 nM; EC50 [7]: 400 nM; CLint scaled [8]: 13 mL/min/kg
CCC[C@@H]1N(C(=O)c2cnccc2C(F)(F)F)CCC[C@]1(Oc1cc(C(F)(F)F)n(C)n1)C(=O)N1CCN(c2ccccc2OCCO)CC1 (racemic),6300 nM,,
CCC[C@H]1N(C(=O)c2cnccc2C(F)(F)F)CCC[C@@]1(Oc1cccs1)C(=O)N1CCN(c2ccccc2OCCO)CC1 (racemic),2900 nM,,
CCC[C@@H]1N(C(=O)c2cnccc2C(F)(F)F)CCC[C@]1(Oc1nc(C(F)(F)F)cs1)C(=O)N1CCN(c2ccccc2OCCO)CC1 (racemic),1100 nM,,
"CCC[C@@H]1N(C(=O)c2cnccc2C(F)(F)F)CCC[C@]1(Oc1csc(C(F)(F)F)c1)C(=O)N1CCN(c2ccccc2OCC2(CC(=O)O)CC2)CC1 (single isomer, unassigned)",33 nM,,
CCC[C@H]1N(C(=O)c2cnccc2C(F)(F)F)CCC[C@@]1(Oc1csc(C(F)(F)F)c1)C(=O)N1CCN(c2ccccc2OC(C)(C)C(=O)O)CC1,11 nM,80 nM,
CCC[C@H]1N(C(=O)c2cnccc2C(F)(F)F)CCC[C@@]1(Oc1cc(I)cs1)C(=O)N1CCN(c2ccccc2OCCO)CC1 (racemic),90 nM,,
COc1ccc(C2=N[C@@H](c3ccc(Cl)cc3)[C@@H](c3ccc(Cl)cc3)N2C(=O)N2CCNC(=O)C2)c(OC(C)C)c1 [NUTLIN-3],,1900 nM,
CCC[C@H]1N(C(=O)c2cnccc2C(F)(F)F)CCC[C@@]1(Oc1csc(C(F)(F)F)c1)C(=O)N1CCN(c2ccccc2OCC(C)(C)O)CC1,23 nM,600 nM,
CCC[C@H]1N(C(=O)c2cnccc2C(F)(F)F)CCC[C@@]1(Oc1csc(C(F)(F)F)c1C)C(=O)N1CCN(c2ccccc2OCCO)CC1,58 nM,,
CCC[C@H]1N(C(=O)c2cnccc2C(F)(F)F)CCC[C@@]1(Oc1csc(C(F)(F)F)c1Cl)C(=O)N1CCN(c2ccccc2OCCO)CC1,130 nM,,
CCC[C@H]1N(C(=O)c2cnccc2C(F)(F)F)CCC[C@@]1(Oc1csc(C(F)(F)F)c1)C(=O)N1CCN(c2ccccc2OCC(=O)O)CC1,2 nM,1100 nM,AUC/dose (Mus musculus): 0.02 µM·h; Papp A→B [4]: 0.7 ×10⁻⁶ cm/s
COc1ccccc1N1CCN(C(=O)C2(Oc3ccc(C(F)(F)F)cc3)CCCN(C(=O)c3cnccc3C(F)(F)F)C2)CC1 (stereo not given),,5500 nM,
"CCC[C@@H]1N(C(=O)c2cnccc2C(F)(F)F)CCC[C@]1(Oc1csc(C(F)(F)F)c1)C(=O)N1CCN(c2ccccc2OCCC(C)(C)C(=O)O)CC1 (single isomer, unassigned)",10 nM,280 nM,
"CCC[C@@H]1N(C(=O)c2cnccc2C(F)(F)F)CCC[C@]1(Oc1csc(C(F)(F)C(F)(F)F)c1)C(=O)N1CCN(c2ccccc2OCCO)CC1 (single isomer, unassigned)",25 nM,1100 nM,
CCC[C@H]1N(C(=O)c2cnccc2C(F)(F)F)CCC[C@@]1(Oc1csc(C(F)(F)F)c1)C(=O)N1CCN(c2ccccc2OCCCCC(=O)O)CC1,7 nM,170 nM,
"CCC[C@@H]1N(C(=O)c2cnccc2C(F)(F)F)CCC[C@]1(Oc1csc(C(F)(F)F)c1)C(=O)N1CCN(c2ccccc2OCCO)CC1 (single isomer, unassigned)",15 nM,180 nM,AUC/dose (Mus musculus): 2 µM·h; solubility [3]: 10 µM; IC50 (SJSA-1): 300 nM; AUC/dose (Rhesus monkey): 0.3 µM·h; AUC/dose (Canis familiaris): 0.2 µM·h; IC50 [5]: 390 nM; IC50 (SK-UT-1): > 17000 nM; IC50 [6]: > 17000 nM; EC50 [7]: 400 nM; CLint scaled [8]: 14 mL/min/kg
"CCC[C@@H]1N(C(=O)c2cnccc2C(F)(F)F)CCC[C@]1(Oc1ccc(C(F)(F)F)cc1)C(=O)N1CCN(c2ccccc2OCCO)CC1 (single isomer, unassigned)",40 nM,460 nM,AUC/dose (Mus musculus): 1.2 µM·h; Papp A→B [4]: 9.9 ×10⁻⁶ cm/s; AUC [9]: 8.7 µM·h; CLint scaled [8]: 23 mL/min/kg; bioavailability [10]: 92%
CCC[C@@H]1N(C(=O)c2cnccc2C(F)(F)F)CCC[C@]1(Oc1cc(C(F)(F)F)cs1)C(=O)N1CCN(c2ccccc2OCCO)CC1 (racemic),170 nM,,
CC(=O)O[C@H]1C(=O)[C@@]2(C)[C@H]([C@H](OC(=O)c3ccccc3)[C@]3(O)C[C@H](OC(=O)[C@H](O)[C@@H](NC(=O)c4ccccc4)c4ccccc4)C(C)=C1C3(C)C)[C@]1(OC(C)=O)CO[C@@H]1C[C@@H]2O [PACLITAXEL],,,inhibition in vivo at 20 mg/kg (A549): 54%
CCC[C@H]1N(C(=O)c2cnccc2C(F)(F)F)CCC[C@@]1(Oc1cc(C(F)(F)F)sc1C)C(=O)N1CCN(c2ccccc2OCCO)CC1,470 nM,,
COCCOc1ccccc1N1CCN(C(=O)[C@]2(Oc3ccc(C(F)(F)F)cc3)CCCN(C(=O)c3cnccc3C(F)(F)F)[C@@H]2CCO)CC1,,530 nM,
C=CC[C@H]1N(C(=O)c2cnccc2C(F)(F)F)CCC[C@@]1(Oc1cc(C2CC2)cs1)C(=O)N1CCN(c2ccccc2OCCCC(=O)O)CC1,3500 nM,,
